Laboratory results taken from ChEMBL document CHEMBL3124899, “Design, synthesis, and characterization of α-ketoheterocycles that additionally target the cytosolic port Cys269 of fatty acid amide hydrolase” (J Med Chem, 2014).
Blank lines part the entries; values can stand above or below the compound they belong to. Calls of active or inactive are those of the source. The rule behind the calls is not given here.

Experiments:
[1] = biological target: T1, Fatty-acid amide hydrolase 1 (Rattus norvegicus, UniProt P97612); assay: Time-dependent inhibition of recombinant rat FAAH expressed in Escherichia coli assessed as breakdown of [14C]-oleamide preincubated for 3 hrs by Dixon plot analysis
T1 sequence (P97612 whole entry): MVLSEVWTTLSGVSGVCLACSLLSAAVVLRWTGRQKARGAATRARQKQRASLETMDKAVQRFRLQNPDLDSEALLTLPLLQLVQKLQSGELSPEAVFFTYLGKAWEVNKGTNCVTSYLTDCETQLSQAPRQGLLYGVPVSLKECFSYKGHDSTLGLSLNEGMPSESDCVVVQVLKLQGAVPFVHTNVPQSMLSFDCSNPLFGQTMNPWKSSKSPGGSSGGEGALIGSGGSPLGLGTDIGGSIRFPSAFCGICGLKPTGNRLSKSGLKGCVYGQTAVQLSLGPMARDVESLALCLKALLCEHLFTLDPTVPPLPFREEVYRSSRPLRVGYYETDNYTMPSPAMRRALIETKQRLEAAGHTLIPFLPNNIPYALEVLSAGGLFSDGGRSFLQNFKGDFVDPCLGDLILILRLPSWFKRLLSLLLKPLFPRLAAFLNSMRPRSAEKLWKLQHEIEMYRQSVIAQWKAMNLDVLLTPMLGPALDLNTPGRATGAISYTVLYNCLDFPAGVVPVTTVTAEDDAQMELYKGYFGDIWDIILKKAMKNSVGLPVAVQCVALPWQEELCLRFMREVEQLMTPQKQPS
Procedure, shortened: (§1)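 The reaction used 20 μM 14C-oleamide in pH 9.0 Tris/EDTA/Triton X-100/Hepes buffer at 20–23 °C, at three inhibitor concentrations. HCl-quenched time points were analysed by EtOAc extraction and TLC for oleic acid formation. Ki came from a Dixon plot.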

[2] = biological target: T1, Fatty-acid amide hydrolase 1; assay: Time-dependent inhibition of recombinant rat FAAH expressed in Escherichia coli assessed as breakdown of [14C]-oleamide preincubated for 6 hrs by Dixon plot analysis; procedure, shortened: as §1
[3] = biological target: T1, Fatty-acid amide hydrolase 1; assay: Time-dependent inhibition of recombinant rat FAAH expressed in Escherichia coli assessed as breakdown of [14C]-oleamide preincubated for 1 hr by Dixon plot analysis; procedure, shortened: as §1
[4] = biological target: T1, Fatty-acid amide hydrolase 1; assay: Inhibition of recombinant rat FAAH expressed in Escherichia coli assessed as breakdown of [14C]-oleamide by Dixon plot analysis
Procedure, shortened: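 Purified rat FAAH expressed in E. coli, with no inhibitor preincubation. The enzyme was at 1 nM, or 800, 500 or 200 pM for tight binders. It was mixed with 20 μM 14C-oleamide in pH 9.0 Tris/EDTA/glycerol/Triton X-100/Hepes buffer at room temperature, with three inhibitor concentrations. Aliquots were quenched in 0.1 N HCl at three time points, extracted with EtOAc and separated by TLC. Ki came from a Dixon plot.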

[5] = organism: Mus musculus; assay: Selectivity ratio of IC50 for mouse brain membrane ABHD6 to IC50 for mouse FAAH
[6] = biological target: T2, Fatty-acid amide hydrolase 1 (Rattus norvegicus) (UniProt P97612); assay: Noncompetitive inhibition of recombinant rat FAAH expressed in Escherichia coli assessed as breakdown of [14C]-oleamide at 3 to 5 nM preincubated for 3 hrs by Lineweaver-Burk plot analysis
T2 sequence (whole entry): T1 sequence (P97612 whole entry)

[7] = organism: Mus musculus; assay: Selectivity ratio of IC50 for mouse brain membrane KIAA1363 to IC50 for mouse FAAH
[8] = biological target: T2, Fatty-acid amide hydrolase 1 (Rattus norvegicus); assay: Irreversible inhibition of recombinant rat FAAH expressed in Escherichia coli assessed as remaining activity at IC80 preincubated for 3 hrs followed by 370 fold dilution measured after 18 hrs
[9] = system: Mus musculus; assay: In vivo inhibition of FAAH in C57Bl/6J mouse assessed as increase in AEA level in brain at 30 mg/kg, ip after 3 hrs relative to vehicle-treated control; format: functional; conditions: route intraperitoneal
Procedure, shortened: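 Male C57Bl/6J mice (<6 months, 20–28 g), n = 3, received 30 mg/kg i.p. in 18:1:1 saline/ethanol/emulphor at 10 μL/g. Brains were taken 3 h later and homogenized in CHCl3/MeOH/Tris with d4-PEA, d4-AEA and pentadecanoic acid standards. The organic extract was quantified by LC–ESI-MS/MS in positive mode and compared with vehicle-treated mice.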

[10] = organism: Mus musculus; assay: Selectivity ratio of IC50 for mouse brain membrane MAGL to IC50 for mouse FAAH
[11] = system: Mus musculus; assay: In vivo inhibition of FAAH in C57Bl/6J mouse assessed as increase in OEA level in brain at 30 mg/kg, ip measured within 1.5 to 3 hrs; format: functional, organism-based; design: dose 30 mg/kg
[12] = system: Mus musculus; assay: In vivo inhibition of FAAH in C57Bl/6J mouse assessed as increase in PEA level in brain at 30 mg/kg, ip measured within 1.5 to 3 hrs; format: functional, organism-based; design: dose 30 mg/kg
[13] = biological target: T2, Fatty-acid amide hydrolase 1 (Rattus norvegicus); assay: Noncompetitive inhibition of recombinant rat FAAH expressed in Escherichia coli assessed as breakdown of [14C]-oleamide at 0.5 to 5 nM preincubated for 3 hrs by Lineweaver-Burk plot analysis
[14] = system: Mus musculus; assay: In vivo inhibition of FAAH in C57Bl/6J mouse assessed as increase in AEA level in brain at 30 mg/kg, ip measured within 1.5 to 3 hrs; format: functional, organism-based; design: dose 30 mg/kg
[15] = system: Mus musculus; assay: In vivo inhibition of FAAH in C57Bl/6J mouse assessed as increase in AEA level in brain at 30 mg/kg, ip measured after > 6 hrs; format: functional, organism-based; design: dose 30 mg/kg
[16] = system: Mus musculus; assay: In vivo inhibition of FAAH in C57Bl/6J mouse assessed as increase in PEA level in brain at 30 mg/kg, ip measured after > 6 hrs; format: functional, organism-based; design: dose 30 mg/kg
[17] = system: Mus musculus; assay: In vivo inhibition of FAAH in C57Bl/6J mouse assessed as increase in OEA level in brain at 30 mg/kg, ip measured after > 6 hrs; format: functional, organism-based; design: dose 30 mg/kg
[18] = system: Mus musculus; assay: In vivo inhibition of FAAH in C57Bl/6J mouse assessed as increase in OEA level in brain at 30 mg/kg, ip measured within 2 to 3 hrs; format: functional, organism-based; design: dose 30 mg/kg
[19] = system: Mus musculus; assay: In vivo inhibition of FAAH in C57Bl/6J mouse assessed as increase in AEA level in brain at 30 mg/kg, ip measured within 2 to 3 hrs; format: functional, organism-based; design: dose 30 mg/kg
[20] = biological target: T2, Fatty-acid amide hydrolase 1 (Rattus norvegicus); conditions: 1 to 10 nM
[21] = system: Mus musculus; assay: In vivo inhibition of FAAH in C57Bl/6J mouse assessed as increase in PEA level in brain at 30 mg/kg, ip measured within 2 to 3 hrs; format: functional, organism-based; design: dose 30 mg/kg
[22] = biological target: T2, Fatty-acid amide hydrolase 1 (Rattus norvegicus); assay: Noncompetitive inhibition of recombinant rat FAAH expressed in Escherichia coli assessed as breakdown of [14C]-oleamide at 1 to 5 nM preincubated for 3 hrs by Lineweaver-Burk plot analysis
[23] = Chemical stability in assay buffer assessed as compound hydrolysis after 6 hrs; format: physicochemical
[24] = biological target: T2, Fatty-acid amide hydrolase 1 (Rattus norvegicus); assay: Competitive reversible inhibition of recombinant rat FAAH expressed in Escherichia coli using [14C]-oleamide as substrate at 3 to 5 nM preincubated for 3 hrs by Lineweaver-Burk plot analysis
[25] = biological target: T2, Fatty-acid amide hydrolase 1 (Rattus norvegicus); conditions: 5 to 10 nM
[26] = biological target: T2, Fatty-acid amide hydrolase 1 (Rattus norvegicus); assay: Mixed-type inhibition of recombinant rat FAAH expressed in Escherichia coli assessed as breakdown of [14C]-oleamide preincubated for 3 hrs by Lineweaver-Burk plot analysis
[27] = biological target: T2, Fatty-acid amide hydrolase 1 (Rattus norvegicus); assay: Competitive reversible inhibition of recombinant rat FAAH expressed in Escherichia coli using [14C]-oleamide as substrate at 1 to 5 nM preincubated for 3 hrs by Lineweaver-Burk plot analysis
[28] = Chemical stability in enzymatic assay buffer assessed as transient enzyme adduct formation; format: ADME
[29] = biological target: T2, Fatty-acid amide hydrolase 1 (Rattus norvegicus); assay: Noncompetitive inhibition of recombinant rat FAAH expressed in Escherichia coli assessed as breakdown of [14C]-oleamide at 1 to 3 nM preincubated for 3 hrs by Lineweaver-Burk plot analysis

SMILES: CSCCCCCc1cnc(C(=O)CCCCCCc2ccccc2)o1
Ki [1]: 6.4 nM

SMILES: O=C(CCCCCCc1ccccc1)c1ncc(CCCCCBr)o1
Ki [2]: 6 nM
Ki [3]: 6.1 nM
Ki [4]: 6.1 nM

SMILES: CS(=O)(=O)/C=C/c1ccc(-c2cnc(C(=O)CCCCCCc3ccccc3)o2)nc1
Ratio IC50 [5]: > 10000
Ki [1]: 0.3 nM
inhibition [6]: Active
Ratio IC50 [7]: > 10000
remaining activity after dilution [8]: Active
fold change (FC) [9]: 2.8
Ratio IC50 [10]: > 200

SMILES: O=C(CCCCCCc1ccccc1)c1ncc(-c2ccccn2)o1
inhibition [18]: Active
inhibition [19]: Active
inhibition [20]: Active
inhibition [21]: Active

SMILES: CCOS(=O)(=O)/C=C/c1ccc(-c2cnc(C(=O)CCCCCCc3ccccc3)o2)nc1
Ratio IC50 [5]: > 10000
inhibition [22]: Active
Ratio IC50 [7]: > 10000
remaining activity after dilution [8]: Active
fold change (FC) [9]: 3.2
Ratio IC50 [10]: > 200
Ki [3]: 0.3 nM

SMILES: CSC(=O)CCCCc1cnc(C(=O)CCCCCCc2ccccc2)o1
Stability [23]: Stable
inhibition [24]: Active

SMILES: CCOC(=O)/C=C/c1ccc(-c2cnc(C(=O)CCCCCCc3ccccc3)o2)nc1
inhibition [26]: Dose-dependent effect
remaining activity after dilution [8]: Active

SMILES: N#CCCCCCc1cnc(C(=O)CCCCCCc2ccccc2)o1
Ki [2]: 4 nM

The next lines start with results.

Ratio IC50 [5]: > 10000
Ki [2]: 0.2 nM
Ki [1]: 0.2 nM
inhibition [13]: Active
Ratio IC50 [7]: > 10000
remaining activity after dilution [8]: Active
Ratio IC50 [10]: > 200
SMILES: O=C(CCCCCCc1ccccc1)c1ncc(-c2ccc(CBr)cn2)o1
inhibition [11]: Active
inhibition [12]: Active
inhibition [14]: Active
inhibition [15]: Active
fold change (FC) [9]: 3.2
inhibition [16]: Active
inhibition [17]: Active

Ki [2]: 24.6 nM
SMILES: O=C(CCCCCCc1ccccc1)c1ncc(-c2ccc(CCl)cn2)o1

Ratio IC50 [5]: > 10000
Ki [2]: 0.5 nM
inhibition [22]: Active
Ratio IC50 [7]: > 10000
remaining activity after dilution [8]: Active
Ratio IC50 [10]: > 200
SMILES: N#CCc1ccc(-c2cnc(C(=O)CCCCCCc3ccccc3)o2)nc1
inhibition [11]: Active
inhibition [12]: Active
inhibition [14]: Active
inhibition [15]: Active
fold change (FC) [9]: 3.2
inhibition [16]: Active
inhibition [17]: Active

Ratio IC50 [5]: > 10000
Ki [2]: 0.6 nM
inhibition [6]: Active
Ratio IC50 [7]: > 10000
remaining activity after dilution [8]: Active
Ratio IC50 [10]: > 200
SMILES: COC(=N)Cc1ccc(-c2cnc(C(=O)CCCCCCc3ccccc3)o2)nc1

inhibition [25]: Active
SMILES: CSC(=O)Cc1ccc(-c2cnc(C(=O)CCCCCCc3ccccc3)o2)nc1

Ki [2]: 2.7 nM
inhibition [26]: Dose-dependent effect
remaining activity after dilution [8]: Active
SMILES: N#C/C=C/c1ccc(-c2cnc(C(=O)CCCCCCc3ccccc3)o2)nc1

inhibition [27]: Active
SMILES: COC(=O)c1ccc(-c2cnc(C(=O)CCCCCCc3ccccc3)o2)nc1

Stability [23]: Stable
Stability [28]: Stable
Ki [1]: 2 nM
inhibition [24]: Active
Ki [4]: 2 nM
SMILES: CSC(=O)c1ccc(-c2cnc(C(=O)CCCCCCc3ccccc3)o2)nc1

Ratio IC50 [5]: > 10000
inhibition [29]: Active
Ratio IC50 [7]: > 10000
remaining activity after dilution [8]: Active
Ratio IC50 [10]: > 200
SMILES: C[S+]([O-])/C=C/c1ccc(-c2cnc(C(=O)CCCCCCc3ccccc3)o2)nc1 (configuration not stated)
fold change (FC) [9]: 2.6
